# In ChEMBL document CHEMBL1137665, “Antistaphylococcal activity of CG400549, a new experimental FabI inhibitor, compared with that of other agents” (2007):
# Tests used:
# [1] = system: Staphylococcus aureus; assay: Antimicrobial activity against methicillin-susceptible Staphylococcus aureus by agar dilution CLSI method; assay type: functional
# How it was run: (§1)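 CLSI agar dilution MIC against S. aureus clinical isolates. Calcium was added to the medium for daptomycin testing. Vancomycin plates were read after a full 24-h incubation.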
# [2] = system: Staphylococcus aureus; assay: Antimicrobial activity against methicillin-resistant Staphylococcus aureus by agar dilution CLSI method; assay type: functional; how it was run: as §1
# [3] = system: Staphylococcus aureus; assay: Antimicrobial activity against community-acquired vancomycin-intermediate Staphylococcus aureus 504 by agar dilution CLSI method; assay type: functional; how it was run: as §1
# [4] = system: Staphylococcus aureus; assay: Antimicrobial activity against vancomycin-resistant Staphylococcus aureus 509 Michigan by agar dilution CLSI method; assay type: functional
# How it was run: (§2)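 Agar dilution MIC per CLSI methodology; calcium supplemented for daptomycin testing; vancomycin plates read after a full 24-h incubation.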
# [5] = system: Staphylococcus aureus; assay: Antimicrobial activity against vancomycin-resistant Staphylococcus aureus 510 Hershey by agar dilution CLSI method; assay type: functional; how it was run: as §2
# [6] = system: Staphylococcus aureus; assay: Antimicrobial activity against vancomycin-intermediate Staphylococcus aureus 504 after 50 passages by multi-step resistance selection technique; assay type: functional
# How it was run: (§3)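 Multistep selection: S. aureus strains (MSSA and MRSA, including VISA and VRSA) were passaged serially once daily in subinhibitory concentrations of each antimicrobial. Mutant and parent identities were confirmed by pulsed-field gel electrophoresis at the end of the study. Mutant MIC stability was checked after 10 daily subcultures on antibiotic-free media.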
# [7] = system: Staphylococcus aureus; assay: Antimicrobial activity against vancomycin-intermediate Staphylococcus aureus 555 Hershey after 50 passages by multi-step resistance selection technique; assay type: functional
# How it was run: (§4)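 Multistep selection: 10 S. aureus strains (8 MRSA incl. two VRSA, two VISA; 2 MSSA) serially passaged daily at subinhibitory concentrations of each antimicrobial; MICs of mutants retested and compared with parent; clone identity versus parent confirmed by pulsed-field gel electrophoresis at study end.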
# [8] = system: Staphylococcus aureus; assay: Antimicrobial activity against methicillin-susceptible Staphylococcus aureus 540 after 50 passages by multi-step resistance selection technique
# [9] = system: Staphylococcus aureus; assay: Antimicrobial activity against vancomycin-intermediate Staphylococcus aureus 504 after 22 passages with Linezolid measured after 10 times antibiotic-free subculture by multi-step resistance selection technique; assay type: functional
# How it was run: (§5)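 Multistep-selected mutants (daily passage at subinhibitory drug levels) then subcultured 10 times daily on antibiotic-free medium; MIC redetermined afterwards and compared with the MIC recorded at the end of selection; clone identity to parent checked by pulsed-field gel electrophoresis.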
# [10] = system: Staphylococcus aureus; assay: Antimicrobial activity against vancomycin-resistant Staphylococcus aureus 509 Michigan after 14 passages with CG400549 measured after 10 antibiotic-free subculture by multi-step resistance selection technique; assay type: functional; how it was run: as §5
# [11] = system: Staphylococcus aureus; assay: Antimicrobial activity against vancomycin-resistant Staphylococcus aureus 509 Michigan after 20 passages with daptomycin measured after 10 antibiotic-free subculture by multi-step resistance selection technique; assay type: functional; how it was run: as §5
# [12] = system: Staphylococcus aureus; assay: Antimicrobial activity against vancomycin-resistant Staphylococcus aureus 509 Michigan after 28 passages with Linezolid measured after 10 antibiotic-free subculture by multi-step resistance selection technique; assay type: functional; how it was run: as §5
# [13] = system: Staphylococcus aureus; assay: Antimicrobial activity against vancomycin-resistant Staphylococcus aureus 510 Hershey after 14 passages with CG400549 measured after 10 antibiotic-free subculture by multi-step resistance selection technique; assay type: functional; how it was run: as §5
# [14] = system: Staphylococcus aureus; assay: Antimicrobial activity against vancomycin-intermediate Staphylococcus aureus 555 Hershey by agar dilution CLSI method; assay type: functional; how it was run: as §2
# [15] = system: Staphylococcus aureus; assay: Antimicrobial activity against panton-valentine leukocidin-positive community-acquired methicillin-resistant Staphylococcus aureus 490 after 50 passages by multi-step resistance selection technique
# [16] = system: Staphylococcus aureus; assay: Antimicrobial activity against vancomycin-intermediate Staphylococcus aureus 555 Hershey after 14 passages with CG400549 measured after 10 antibiotic-free subculture by multi-step resistance selection technique; assay type: functional; how it was run: as §5
# [17] = system: Staphylococcus aureus; assay: microbe, parasite or virus in culture; conditions: 525
# [18] = system: Staphylococcus aureus; assay: microbe, parasite or virus in culture; conditions: 547
# [19] = system: Staphylococcus aureus; assay: microbe, parasite or virus in culture; conditions: 543
# [20] = system: Staphylococcus aureus; assay: microbe, parasite or virus in culture; conditions: 481
# [21] = system: Staphylococcus aureus; assay: Antimicrobial activity against vancomycin-intermediate Staphylococcus aureus 504 after 22 passages by multi-step resistance selection technique; assay type: functional; how it was run: as §3
# [22] = system: Staphylococcus aureus; assay: Antimicrobial activity against vancomycin-resistant Staphylococcus aureus 509 Michigan after 28 passages by multi-step resistance selection technique; assay type: functional; how it was run: as §4
# [23] = system: Staphylococcus aureus; assay: Antimicrobial activity against vancomycin-resistant Staphylococcus aureus 510 Hershey after 50 passages by multi-step resistance selection technique; assay type: functional; how it was run: as §4
# [24] = system: Staphylococcus aureus; assay: Antimicrobial activity against methicillin-resistant Staphylococcus aureus 547 after 48 passages by multi-step resistance selection technique; assay type: functional
# How it was run: (§6)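 Multistep selection by daily serial passage of each strain in subinhibitory drug concentrations for the stated number of passages. Mutant MIC was then determined. Identity of mutants and parents was confirmed by pulsed-field gel electrophoresis.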
# [25] = system: Staphylococcus aureus; assay: Antimicrobial activity against methicillin-susceptible Staphylococcus aureus 540 after 36 passages by multi-step resistance selection technique; assay type: functional; how it was run: as §6
# [26] = system: Staphylococcus aureus; assay: Antimicrobial activity against methicillin-susceptible Staphylococcus aureus 543 after 15 passages by multi-step resistance selection technique; assay type: functional; how it was run: as §6
# [27] = system: Staphylococcus aureus; assay: Antimicrobial activity against panton-valentine leukocidin-negative community-acquired methicillin-resistant Staphylococcus aureus 481 after 37 passages with Linezolid measured after 10 antibiotic-free subculture by multi-step resistance selection technique; assay type: functional
# How it was run: (§7)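 Mutants from multistep daily serial passage in subinhibitory drug were then subcultured daily 10 times on antibiotic-free medium. MIC was redetermined after these subcultures to assess stability. Clone identity was checked by pulsed-field gel electrophoresis.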
# [28] = system: Staphylococcus aureus; assay: Antimicrobial activity against panton-valentine leukocidin-positive community-acquired methicillin-resistant Staphylococcus aureus 490 after 22 passages with Linezolid measured after 10 antibiotic-free subculture by multi-step resistance selection technique; assay type: functional; how it was run: as §5
# [29] = system: Staphylococcus aureus; assay: Antimicrobial activity against methicillin and vancomycin-resistant Staphylococcus aureus 510 after single-step resistance selection by agar dilution CLSI method; assay type: functional
# How it was run: (§8)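 Single-step selection on drug-containing agar across 10 strains (2 MSSA, 8 MRSA, including VRSA and VISA). Colonies arising on confluent background growth were retested by CLSI agar dilution MIC. Resistance was defined as an MIC more than 4× the parent MIC.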
# [30] = system: Staphylococcus aureus; assay: Antimicrobial activity against methicillin and vancomycin-resistant Staphylococcus aureus 509 after single-step resistance selection by agar dilution CLSI method; assay type: functional; how it was run: as §8
# [31] = system: Staphylococcus aureus; assay: Antimicrobial activity against panton-valentine leukocidin-negative community-acquired methicillin-resistant Staphylococcus aureus 481 after 37 passages by multi-step resistance selection technique; assay type: functional; how it was run: as §6
# [32] = system: Staphylococcus aureus; assay: Antimicrobial activity against panton-valentine leukocidin-positive community-acquired methicillin-resistant Staphylococcus aureus 490 after 22 passages by multi-step resistance selection technique; assay type: functional; how it was run: as §4
# [33] = system: Staphylococcus aureus; assay: Antimicrobial activity against methicillin-resistant Staphylococcus aureus 547 after 48 passages with Linezolid measured after 10 antibiotic-free subculture by multi-step resistance selection technique; assay type: functional; how it was run: as §7
# [34] = system: Staphylococcus aureus; assay: Antimicrobial activity against methicillin-susceptible Staphylococcus aureus 540 after 36 passages with Linezolid measured after 10 antibiotic-free subculture by multi-step resistance selection technique; assay type: functional; how it was run: as §7
# [35] = system: Staphylococcus aureus; assay: Antimicrobial activity against methicillin-susceptible Staphylococcus aureus 543 after 15 passages with Linezolid measured after 10 antibiotic-free subculture by multi-step resistance selection technique; assay type: functional; how it was run: as §7
# [36] = system: Staphylococcus aureus; assay: Antimicrobial activity against methicillin-resistant vancomycin-intermediate Staphylococcus aureus 555 after single-step resistance selection by agar dilution CLSI method; assay type: functional; how it was run: as §8
# [37] = system: Staphylococcus aureus; assay: Antimicrobial activity against methicillin-resistant vancomycin-intermediate Staphylococcus aureus 504 after single-step resistance selection by agar dilution CLSI method; assay type: functional; how it was run: as §8
# [38] = system: Staphylococcus aureus; assay: Antimicrobial activity against methicillin-resistant Staphylococcus aureus 481 after single-step resistance selection by agar dilution CLSI method; assay type: functional; how it was run: as §8
# [39] = system: Staphylococcus aureus; assay: Antimicrobial activity against methicillin-resistant Staphylococcus aureus 490 after single-step resistance selection by agar dilution CLSI method; assay type: functional; how it was run: as §8
# [40] = system: Staphylococcus aureus; assay: Antimicrobial activity against methicillin-resistant Staphylococcus aureus 525 after single-step resistance selection by agar dilution CLSI method; assay type: functional; how it was run: as §8
# [41] = system: Staphylococcus aureus; assay: Antimicrobial activity against methicillin-resistant Staphylococcus aureus 547 after single-step resistance selection by agar dilution CLSI method; assay type: functional; how it was run: as §8
# [42] = system: Staphylococcus aureus; assay: Antimicrobial activity against methicillin-susceptible Staphylococcus aureus 540 after single-step resistance selection by agar dilution CLSI method; assay type: functional; how it was run: as §8
# [43] = system: Staphylococcus aureus; assay: Antimicrobial activity against methicillin-susceptible Staphylococcus aureus 543 after single-step resistance selection by agar dilution CLSI method; assay type: functional; how it was run: as §8
smiles,measurement,setting,value
CC[C@H]1OC(=O)[C@H](C)[C@@H](O[C@H]2C[C@@](C)(OC)[C@@H](O)[C@H](C)O2)[C@H](C)[C@@H](O[C@@H]2O[C@H](C)C[C@H](N(C)C)[C@H]2O)[C@](C)(O)C[C@@H](C)CN(C)[C@H](C)[C@@H](O)[C@]1(C)O [AZITHROMYCIN],MIC50,[1],1 µg/mL
same,MIC90,[1],> 64 µg/mL
same,MIC50,[2],> 64 µg/mL
CN[C@H](CC(C)C)C(=O)N[C@H]1C(=O)N[C@@H](CC(N)=O)C(=O)N[C@H]2C(=O)N[C@H]3C(=O)N[C@H](C(=O)N[C@H](C(=O)O)c4cc(O)cc(O)c4-c4cc3ccc4O)[C@H](O)c3ccc(c(Cl)c3)Oc3cc2cc(c3O[C@@H]2O[C@H](CO)[C@@H](O)[C@H](O)[C@H]2O[C@H]2C[C@](C)(N)[C@H](O)[C@H](C)O2)Oc2ccc(cc2Cl)[C@H]1O [VANCOMYCIN],MIC50,[1],1 µg/mL
same,MIC90,[1],2 µg/mL
same,MIC50,[2],1 µg/mL
same,MIC90,[2],2 µg/mL
same,MIC,[3],8 µg/mL
same,MIC,[4],> 64 µg/mL
same,MIC,[5],64 µg/mL
same,MIC,[6],8 µg/mL
same,MIC,[7],8 µg/mL
same,MIC,[8],8 µg/mL
same,MIC,[9],8 µg/mL
same,MIC,[10],16 µg/mL
same,MIC,[11],32 µg/mL
same,MIC,[12],> 64 µg/mL
same,MIC,[13],16 µg/mL
same,MIC,[14],8 µg/mL
same,MIC,[15],8 µg/mL
same,MIC,[16],8 µg/mL
same,MIC,[17],8 µg/mL
same,MIC,[18],8 µg/mL
same,MIC,[19],8 µg/mL
same,MIC,[20],8 µg/mL
C[C@H]1COc2c(N3CCN(C)CC3)c(F)cc3c(=O)c(C(=O)O)cn1c23.C[C@H]1COc2c(N3CCN(C)CC3)c(F)cc3c(=O)c(C(=O)O)cn1c23.O [LEVOFLOXACIN],MIC50,[1],0.25 µg/mL
same,MIC90,[1],4 µg/mL
same,MIC50,[2],1 µg/mL
same,MIC90,[2],> 32 µg/mL
CC(=O)NC[C@H]1CN(c2ccc(N3CCOCC3)c(F)c2)C(=O)O1 [LINEZOLID],MIC50,[1],1 µg/mL
same,MIC90,[1],2 µg/mL
same,MIC50,[2],1 µg/mL
same,MIC90,[2],2 µg/mL
same,MIC,[3],1 µg/mL
same,MIC,[21],8 µg/mL
same,MIC,[22],16 µg/mL
same,MIC,[23],16 µg/mL
same,MIC,[24],32 µg/mL
same,MIC,[25],32 µg/mL
same,MIC,[26],32 µg/mL
same,MIC,[27],32 µg/mL
same,MIC,[28],32 µg/mL
same,MIC,[9],8 µg/mL
same,MIC,[12],32 µg/mL
same,MIC,[29],0.5 µg/mL
same,MIC,[30],0.5 µg/mL
same,MIC,[31],32 µg/mL
same,MIC,[32],32 µg/mL
same,MIC,[33],32 µg/mL
same,MIC,[34],16 µg/mL
same,MIC,[35],32 µg/mL
same,MIC,[36],0.5 µg/mL
same,MIC,[37],0.5 µg/mL
same,MIC,[38],0.5 µg/mL
same,MIC,[39],0.5 µg/mL
same,MIC,[40],0.5 µg/mL
same,MIC,[41],0.5 µg/mL
same,MIC,[42],0.5 µg/mL
same,MIC,[43],0.5 µg/mL
